What was measured:
[1] = molecular target: Ryanodine receptor 3 (Mus musculus) (UniProt A2AGL3); experiment: Binding affinity to ryanodine receptor in Mus musculus albino Swiss-Webster (mouse) brain relative to ryanodine
[2] = molecular target: Ryanodine receptor 1 (Oryctolagus cuniculus) (UniProt P11716); experiment: Displacement of [3H]ryanodine from Ca2+-ryanodine receptor in Oryctolagus cuniculus (rabbit) skeletal muscle sarcoplasmic reticulum after 2 hr by competitive inhibition assay relative to ryanodine
In short: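 No ATP. […] Ryanoid given in DMSO (1% final). Glass-fiber filtration; three washes with ice-cold buffer a using Tris HCl instead of Hepes. Nonspecific binding with 10 μM dehydroryanodine. IC50 calculated by LIGAND; duplicate experiments.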

Musca domestica [3] = experiment: Toxicity against SCR-susceptible Musca domestica (house fly) assessed as mortality compound administered by intrathoracic injection 1 to 2 hr after piperonyl butoxide treatment measured 24 hr post compound treatment relative to ryanodine; assay type: functional
Musca domestica [4] = experiment: Toxicity against SCR-susceptible Musca domestica (house fly) assessed as immobility compound administered by intrathoracic injection 1 to 2 hr after piperonyl butoxide treatment measured 4 hr post compound treatment relative to ryanodine; assay type: functional
In short: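 Adult female flies pretreated with piperonyl butoxide (5 μg in 0.5 μL acetone, ventral abdomen); 1-2 h later, 0.22 μL ryanoid in DMSO injected into the thorax. Knockdown scored at 4 h and KD50 derived. Ten flies per dose, 1.50-2-fold dose steps, two or more experiments (or single determinations where estimated).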

[5] = molecular target: Ryanodine receptor 1 (Oryctolagus cuniculus) (UniProt P11716); experiment: Displacement of [3H]ryanodine from Ca2+-ryanodine receptor in Oryctolagus cuniculus (rabbit) skeletal muscle sarcoplasmic reticulum after 1 hr by competitive inhibition assay in presence of ATP relative to ryanodine
In short: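 Unlabeled ryanoid introduced in DMSO (1% final) before incubation. Filtration, washes in 150 mM KCl/10 mM Hepes pH 7.4. Nonspecific binding: 10 μM dehydroryanodine. IC50 from LIGAND; duplicate experiments.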

[6] = Toxicity in ip dosed Mus musculus albino Swiss-Webster (mouse) […]; assay type: organism-based; conditions: in vivo
In short: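 Male albino Swiss-Webster mice, 18–22 g; ryanoid given ip in methoxytriglycol (50 μL); mortality read at 24 h.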

Ryanodine receptor 3 = Ryanodine receptor 3 (Mus musculus, UniProt A2AGL3); experiment: Binding affinity to ryanodine receptor in Mus musculus albino Swiss-Webster (mouse) brain
Chain of Ryanodine receptor 3 (A2AGL3 whole entry): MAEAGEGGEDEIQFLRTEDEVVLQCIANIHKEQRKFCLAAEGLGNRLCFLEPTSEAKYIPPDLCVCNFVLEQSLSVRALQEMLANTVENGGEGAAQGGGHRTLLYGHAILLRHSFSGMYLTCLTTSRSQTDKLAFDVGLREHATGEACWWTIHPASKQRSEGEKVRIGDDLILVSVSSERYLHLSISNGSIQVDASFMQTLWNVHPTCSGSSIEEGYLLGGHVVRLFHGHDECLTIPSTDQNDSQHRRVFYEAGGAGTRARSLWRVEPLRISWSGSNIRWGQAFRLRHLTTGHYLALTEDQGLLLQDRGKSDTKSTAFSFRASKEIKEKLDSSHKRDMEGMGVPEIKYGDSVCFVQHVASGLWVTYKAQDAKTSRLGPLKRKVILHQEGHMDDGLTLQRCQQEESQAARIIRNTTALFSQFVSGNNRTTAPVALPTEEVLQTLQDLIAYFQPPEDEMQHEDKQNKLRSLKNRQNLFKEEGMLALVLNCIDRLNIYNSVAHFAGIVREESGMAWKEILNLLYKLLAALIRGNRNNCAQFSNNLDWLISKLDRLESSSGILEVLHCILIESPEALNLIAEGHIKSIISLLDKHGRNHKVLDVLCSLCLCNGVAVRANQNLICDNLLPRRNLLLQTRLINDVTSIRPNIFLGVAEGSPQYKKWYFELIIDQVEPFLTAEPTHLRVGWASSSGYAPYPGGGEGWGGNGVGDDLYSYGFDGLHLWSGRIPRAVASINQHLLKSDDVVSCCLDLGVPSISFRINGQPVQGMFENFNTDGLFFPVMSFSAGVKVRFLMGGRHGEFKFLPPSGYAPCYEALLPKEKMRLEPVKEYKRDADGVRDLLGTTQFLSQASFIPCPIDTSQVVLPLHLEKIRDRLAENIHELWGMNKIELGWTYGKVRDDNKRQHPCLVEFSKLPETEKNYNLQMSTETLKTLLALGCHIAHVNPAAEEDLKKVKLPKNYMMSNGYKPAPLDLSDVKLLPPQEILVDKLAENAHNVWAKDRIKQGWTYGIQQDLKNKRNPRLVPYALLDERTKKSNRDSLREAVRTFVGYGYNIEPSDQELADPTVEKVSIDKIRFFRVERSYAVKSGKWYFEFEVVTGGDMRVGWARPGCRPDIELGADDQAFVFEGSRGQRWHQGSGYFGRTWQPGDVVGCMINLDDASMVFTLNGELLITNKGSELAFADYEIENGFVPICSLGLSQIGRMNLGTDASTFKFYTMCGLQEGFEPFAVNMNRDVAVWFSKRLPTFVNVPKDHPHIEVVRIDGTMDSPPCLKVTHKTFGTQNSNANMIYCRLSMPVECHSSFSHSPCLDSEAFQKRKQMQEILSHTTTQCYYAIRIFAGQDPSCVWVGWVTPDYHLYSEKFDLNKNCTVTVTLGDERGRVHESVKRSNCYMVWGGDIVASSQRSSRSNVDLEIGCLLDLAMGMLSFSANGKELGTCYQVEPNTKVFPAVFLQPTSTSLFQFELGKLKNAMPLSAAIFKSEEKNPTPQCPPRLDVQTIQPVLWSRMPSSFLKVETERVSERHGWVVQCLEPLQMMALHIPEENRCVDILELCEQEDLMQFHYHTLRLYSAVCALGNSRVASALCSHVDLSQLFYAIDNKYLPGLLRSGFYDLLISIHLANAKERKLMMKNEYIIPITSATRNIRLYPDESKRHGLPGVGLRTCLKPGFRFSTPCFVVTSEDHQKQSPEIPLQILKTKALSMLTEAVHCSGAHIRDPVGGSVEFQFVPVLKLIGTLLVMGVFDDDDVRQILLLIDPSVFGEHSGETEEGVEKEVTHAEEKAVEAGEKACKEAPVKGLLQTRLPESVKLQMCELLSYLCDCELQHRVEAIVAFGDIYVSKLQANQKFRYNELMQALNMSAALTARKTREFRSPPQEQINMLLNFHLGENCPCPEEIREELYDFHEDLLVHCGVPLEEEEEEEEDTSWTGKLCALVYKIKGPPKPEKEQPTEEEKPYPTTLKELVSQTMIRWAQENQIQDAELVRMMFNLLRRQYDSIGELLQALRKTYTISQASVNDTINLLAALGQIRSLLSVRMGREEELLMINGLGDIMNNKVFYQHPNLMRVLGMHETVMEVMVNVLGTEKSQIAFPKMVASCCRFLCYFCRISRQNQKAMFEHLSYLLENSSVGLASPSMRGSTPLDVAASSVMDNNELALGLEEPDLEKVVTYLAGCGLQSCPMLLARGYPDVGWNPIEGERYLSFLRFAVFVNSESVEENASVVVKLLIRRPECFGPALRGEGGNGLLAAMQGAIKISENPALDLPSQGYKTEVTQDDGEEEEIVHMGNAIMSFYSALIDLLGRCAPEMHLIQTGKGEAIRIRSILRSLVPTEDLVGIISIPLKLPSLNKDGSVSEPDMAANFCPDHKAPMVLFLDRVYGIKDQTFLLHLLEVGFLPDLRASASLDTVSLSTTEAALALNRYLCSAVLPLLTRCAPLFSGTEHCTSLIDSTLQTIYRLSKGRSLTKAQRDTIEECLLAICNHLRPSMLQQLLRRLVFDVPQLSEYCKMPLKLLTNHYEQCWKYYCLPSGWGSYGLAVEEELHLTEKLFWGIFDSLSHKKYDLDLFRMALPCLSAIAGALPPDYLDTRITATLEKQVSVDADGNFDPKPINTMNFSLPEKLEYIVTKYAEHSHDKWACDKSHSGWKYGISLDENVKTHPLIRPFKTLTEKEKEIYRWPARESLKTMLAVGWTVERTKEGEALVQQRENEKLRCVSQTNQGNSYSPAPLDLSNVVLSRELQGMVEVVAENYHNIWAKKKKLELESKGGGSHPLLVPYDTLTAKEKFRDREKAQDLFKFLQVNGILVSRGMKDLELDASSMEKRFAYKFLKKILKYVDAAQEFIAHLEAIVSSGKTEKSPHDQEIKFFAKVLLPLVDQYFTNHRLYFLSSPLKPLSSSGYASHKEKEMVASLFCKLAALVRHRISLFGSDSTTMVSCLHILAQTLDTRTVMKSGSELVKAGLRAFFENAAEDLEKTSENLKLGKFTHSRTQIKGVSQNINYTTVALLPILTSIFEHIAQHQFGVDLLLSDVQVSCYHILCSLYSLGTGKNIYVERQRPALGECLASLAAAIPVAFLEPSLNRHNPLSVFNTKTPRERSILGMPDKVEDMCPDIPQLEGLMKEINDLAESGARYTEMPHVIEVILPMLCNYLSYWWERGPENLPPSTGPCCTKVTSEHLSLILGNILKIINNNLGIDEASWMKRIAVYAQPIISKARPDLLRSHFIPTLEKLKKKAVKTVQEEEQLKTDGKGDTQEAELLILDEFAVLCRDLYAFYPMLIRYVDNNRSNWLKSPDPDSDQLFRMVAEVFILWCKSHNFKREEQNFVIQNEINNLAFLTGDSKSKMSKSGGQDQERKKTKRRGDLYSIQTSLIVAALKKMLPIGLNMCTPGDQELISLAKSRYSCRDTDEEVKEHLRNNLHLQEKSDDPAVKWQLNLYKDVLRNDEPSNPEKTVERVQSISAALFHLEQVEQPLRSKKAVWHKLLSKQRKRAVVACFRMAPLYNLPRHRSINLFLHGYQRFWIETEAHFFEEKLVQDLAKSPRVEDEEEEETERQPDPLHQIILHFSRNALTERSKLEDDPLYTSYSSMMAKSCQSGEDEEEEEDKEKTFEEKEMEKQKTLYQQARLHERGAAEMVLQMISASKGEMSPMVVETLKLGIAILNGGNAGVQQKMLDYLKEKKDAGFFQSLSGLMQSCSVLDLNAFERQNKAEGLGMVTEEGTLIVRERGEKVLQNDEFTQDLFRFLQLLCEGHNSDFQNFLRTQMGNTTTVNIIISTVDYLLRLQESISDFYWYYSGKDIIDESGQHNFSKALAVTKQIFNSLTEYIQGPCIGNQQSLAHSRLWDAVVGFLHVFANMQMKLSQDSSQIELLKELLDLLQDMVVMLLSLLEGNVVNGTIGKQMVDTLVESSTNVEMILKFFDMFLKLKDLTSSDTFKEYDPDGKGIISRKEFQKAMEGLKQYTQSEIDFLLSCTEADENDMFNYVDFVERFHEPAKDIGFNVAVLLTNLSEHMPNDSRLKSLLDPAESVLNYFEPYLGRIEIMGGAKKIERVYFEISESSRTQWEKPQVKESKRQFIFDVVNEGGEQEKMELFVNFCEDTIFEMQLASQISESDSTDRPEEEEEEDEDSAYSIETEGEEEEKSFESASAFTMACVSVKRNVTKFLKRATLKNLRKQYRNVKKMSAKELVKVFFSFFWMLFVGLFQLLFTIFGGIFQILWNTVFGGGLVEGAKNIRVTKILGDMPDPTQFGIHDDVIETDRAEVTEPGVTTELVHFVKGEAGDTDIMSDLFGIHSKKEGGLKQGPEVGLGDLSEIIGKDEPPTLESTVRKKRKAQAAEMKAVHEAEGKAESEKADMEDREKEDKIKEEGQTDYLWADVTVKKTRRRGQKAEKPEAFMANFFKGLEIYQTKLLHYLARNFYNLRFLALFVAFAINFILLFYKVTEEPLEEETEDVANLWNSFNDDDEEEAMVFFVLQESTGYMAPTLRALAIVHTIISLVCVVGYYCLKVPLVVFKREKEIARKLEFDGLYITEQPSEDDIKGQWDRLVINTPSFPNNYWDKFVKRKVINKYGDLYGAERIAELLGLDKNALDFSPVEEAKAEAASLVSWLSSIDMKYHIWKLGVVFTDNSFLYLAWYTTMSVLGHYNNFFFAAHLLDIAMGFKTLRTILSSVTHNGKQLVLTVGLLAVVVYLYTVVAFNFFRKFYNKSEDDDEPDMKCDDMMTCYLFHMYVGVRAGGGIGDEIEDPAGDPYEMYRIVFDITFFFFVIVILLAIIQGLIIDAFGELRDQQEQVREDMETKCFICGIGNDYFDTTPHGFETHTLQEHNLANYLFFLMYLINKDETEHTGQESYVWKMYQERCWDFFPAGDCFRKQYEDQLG

Chain of Ryanodine receptor 3 (Mus musculus) (A2AGL3 whole entry): as above

Structure (SMILES) | Ratio [1] | Ratio [2] | Ratio (Musca domestica [3]) | Ratio (Musca domestica [4]) | Ratio [5] | LD50 [6] | IC50 (Ryanodine receptor 3)
CON[C@@]12O[C@H]3[C@]45O[C@@](O)(C[C@@]1(C)[C@@]4(O)CC[C@H](C)[C@H]5O)[C@@]3(C)[C@@](O)(C(C)C)[C@H]2OC(=O)c1ccc[nH]1 | 28 | 20 | 20 | 7 | 34 |  | 
CC(C)[C@@]1(O)[C@@H](OC(=O)c2ccc[nH]2)C(=O)[C@@]2(C)C[C@]3(O)O[C@]4(C(=O)[C@]13C)[C@H](O)[C@@H](C)CC[C@@]42O [4,12-SECO-4,12-DIOXORYANODIN] |  | 1.6 | 2 | 0.85 | 1.8 |  | 
CON[C@@]12O[C@@]3(O)[C@]45O[C@@](O)(C[C@@]1(C)[C@@]4(O)CC[C@H](C)[C@H]5O)[C@@]3(C)[C@@](O)(C(C)C)[C@H]2OC(=O)c1ccc[nH]1 | 27 | 23 | 8 | 13 | 23 |  | 
CC(C)[C@@]1(O)[C@@H](OC(=O)c2ccc[nH]2)[C@]2(O)O[C@@]3(NO)[C@]45O[C@@](O)(C[C@@]2(C)[C@@]4(O)CC[C@H](C)[C@H]5O)[C@]31C | 11 | 9 | 12 | 20 | 11 |  | 
C=C1CC[C@]2(O)[C@]3(C)C[C@]4(O)O[C@@]2([C@@H]1O)[C@]1(O)[C@@]3(O)[C@H](OC(=O)c2ccc[nH]2)[C@](O)(C(C)C)[C@@]14C [DEHYDRORYANODINE] | 77 | 91 | 136 | 90 | 112 |  | 
CC(C)[C@@]1(O)[C@@H](OC(=O)c2ccc[nH]2)[C@]2(O)O[C@H]3[C@]45O[C@@](O)(C[C@@]2(C)[C@@]4(O)CC[C@H](C)[C@H]5O)[C@]31C | 54 | 62 | 120 | 270 | 64 | 0.15 mg/kg | 
CC(C)[C@@]1(O)[C@@H](OC(=O)c2ccc[nH]2)[C@]2(NO)O[C@H]3[C@]45O[C@@](O)(C[C@@]2(C)[C@@]4(O)CC[C@H](C)[C@H]5O)[C@]31C | 43 | 50 | 100 | 200 | 67 |  | 
C=C1CC[C@]2(O)[C@]3(C)C[C@]4(O)O[C@@]2([C@@H]1O)[C@]1(O)O[C@@]3(NNC(N)=O)[C@H](OC(=O)c2ccc[nH]2)[C@](O)(C(C)C)[C@@]14C |  | 10 | 6 | 10 | 6.6 |  | 
C=C1CC[C@]2(O)[C@]3(C)C[C@]4(O)O[C@@]2([C@@H]1O)[C@]1(NNC(N)=O)O[C@@]3(O)[C@H](OC(=O)c2ccc[nH]2)[C@](O)(C(C)C)[C@@]14C |  | 6.1 |  | <4 | 4.4 |  | 
CC(C)[C@@]1(O)[C@@H](OC(=O)c2ccc[nH]2)[C@]2(NOCc3ccccc3)O[C@@]3(O)[C@]45O[C@@](O)(C[C@@]2(C)[C@@]4(O)CC[C@H](C)[C@H]5O)[C@]31C | 8.3 | 13 |  | 2 | 21 |  | 
C=C1CC[C@]2(O)[C@]3(C)C[C@]4(O)O[C@@]2([C@@H]1O)[C@]1(NNc2ccccc2)O[C@@]3(O)[C@H](OC(=O)c2ccc[nH]2)[C@](O)(C(C)C)[C@@]14C | 3.3 | 2.6 | <3 | <1.3 | 3 |  | 
CC(C)[C@@]1(O)[C@@H](OC(=O)c2ccc[nH]2)C(=O)[C@@]2(C)C[C@]3(O)O[C@]4(/C(=N\O)[C@]13C)[C@H](O)[C@@H](C)CC[C@@]42O | 1.9 | 1.7 | 30 | 8 | 3.1 |  | 
CC(C)[C@@]1(O)[C@@H](OC(=O)c2ccc[nH]2)[C@@]2(O)[C@@]3(C)C[C@]4(O)O[C@@]5([C@H](O)[C@@H](CSCCO)CC[C@]35O)[C@@]2(O)[C@]14C | 0.86 |  | 6 | 5 |  |  | 
C=C1CC[C@]2(O)[C@]3(C)C[C@]4(O)O[C@@]2([C@@H]1O)[C@]1(O)O[C@@]3(NNC(=O)c2ccccc2)[C@H](OC(=O)c2ccc[nH]2)[C@](O)(C(C)C)[C@@]14C |  |  | 40 | 13 | 6.5 |  | 
CC(C)[C@@]1(O)[C@@H](OC(=O)c2ccc[nH]2)[C@@]2(O)[C@@]3(C)C[C@]4(O)O[C@@]5([C@H](O)[C@@H](CSC(C)(C)C)CC[C@]35O)[C@@]2(O)[C@]14C | 0.41 |  |  | 2 |  |  | 
C=C1CC[C@]2(O)[C@]3(C)C[C@]4(O)O[C@@]2([C@@H]1O)[C@]1(O)O[C@@]3(NNc2ccccc2)[C@H](OC(=O)c2ccc[nH]2)[C@](O)(C(C)C)[C@@]14C | 2.5 | 5.4 |  | <2 | 6.1 |  | 
CC(C)[C@@]1(O)[C@@H](OC(=O)c2ccc[nH]2)[C@@]2(O)[C@@]3(C)C[C@]4(O)O[C@@]5([C@H](O)[C@@H](C)CC[C@]35O)[C@@]2(O)[C@@]14C [RYANODINE] |  |  |  |  |  | 0.49 mg/kg | 3.3 nM
CC(C)[C@@]1(O)[C@@H](OC(=O)c2ccc[nH]2)[C@]2(NO)O[C@@]3(O)[C@]45O[C@@](O)(C[C@@]2(C)[C@@]4(O)CC[C@H](C)[C@H]5O)[C@]31C | 21 | 14 | 200 | 270 | 29 |  | 
CC(C)[C@@]1(O)[C@@H](OC(=O)c2ccc[nH]2)/C(=N/O)[C@@]2(C)C[C@]3(O)O[C@]4(C(=O)[C@]13C)[C@H](O)[C@@H](C)CC[C@@]42O | 0.78 | 0.76 | 6 | 2.7 | 0.88 |  | 
C=C1CC[C@@]2(O)[C@]3(O[C@@]4(O)C[C@]2(C)C(=O)[C@H](OC(=O)c2ccc[nH]2)[C@](O)(C(C)C)[C@@]4(C)C3=O)[C@@H]1O [4,12-SECO-4,12-DIOXODEHYDRORYANODIN] | 1.1 | 0.79 | 4 | 4 | 0.97 |  | 
CC(C)[C@@]1(O)[C@@H](OC(=O)c2ccc[nH]2)[C@@H]2O[C@@]3(O)[C@]45O[C@@](O)(C[C@@]2(C)[C@@]4(O)CC[C@H](C)[C@H]5O)[C@]31C | 21 | 28 | 40 | 27 | 19 |  | 
CO/N=C1/[C@H](OC(=O)c2ccc[nH]2)[C@](O)(C(C)C)[C@@]2(C)C(=O)[C@]34O[C@@]2(O)C[C@@]1(C)[C@@]3(O)CC[C@H](C)[C@H]4O | 0.7 | 0.75 | 12 | 10 | 0.86 |  | 
C=C1CC[C@]2(O)[C@]3(C)C[C@]4(O)O[C@@]2([C@@H]1O)[C@]1(O)O[C@@]3(NN)[C@H](OC(=O)c2ccc[nH]2)[C@](O)(C(C)C)[C@@]14C | 14 | 11 | 60 | 50 | 14 |  | 
CON[C@@]12O[C@@]3(O)[C@H](OC(=O)c4ccc[nH]4)[C@](O)(C(C)C)[C@]1(C)[C@]1(O)C[C@@]3(C)[C@@]3(O)CC[C@H](C)[C@@H](O)[C@@]32O1 |  |  | 2 | 1.3 |  |  | 
CC(C)[C@@]1(O)[C@@H](OC(=O)c2ccc[nH]2)/C(=N/OCc2ccccc2)[C@@]2(C)C[C@]3(O)O[C@]4(C(=O)[C@]13C)[C@H](O)[C@@H](C)CC[C@@]42O | 0.94 | 1.3 | 1 | 0.8 | 2.1 |  | 
CC(C)[C@@]1(O)[C@@H](OC(=O)c2ccc[nH]2)[C@@H](O)[C@@]2(C)C[C@]3(O)O[C@@]4([C@H](O)[C@@H](C)CC[C@@]42O)[C@@H](O)[C@]13C | 5.4 | 4.7 |  |  | 5.3 |  | 
C=C1CC[C@]2(O)[C@]3(C)C[C@]4(O)O[C@@]2([C@@H]1O)[C@]1(/N=N/c2ccccc2)O[C@@]3(O)[C@H](OC(=O)c2ccc[nH]2)[C@](O)(C(C)C)[C@@]14C | 3.6 | 4.7 |  | 6 | 6.3 |  | 
CCCSC[C@H]1CC[C@]2(O)[C@]3(C)C[C@]4(O)O[C@@]2([C@@H]1O)[C@]1(O)[C@@]3(O)[C@H](OC(=O)c2ccc[nH]2)[C@](O)(C(C)C)[C@@]14C | 0.88 |  | 6 | 4 |  |  | 

Source: ChEMBL document CHEMBL3046867, “Bioactive ryanoids from nucleophilic additions to 4,12-seco-4,12-dioxoryanodine” (J Med Chem, 1993)
